Results published in ChEMBL document CHEMBL1667826, “Synthesis, modification, and evaluation of (R)-de-O-methyllasiodiplodin and analogs as nonsteroidal antagonists of mineralocorticoid receptor” (Bioorg Med Chem Lett, 2011).
pIC50: −log10 of the molar value.

Columns and labels:
[1] = target: T1, Mineralocorticoid receptor (Rattus norvegicus, UniProt P22199); assay: Antagonist activity at rat mineralocorticoid receptor-ligand binding domain expressed in AH109 yeast cells co expressing pGADT7-hSRC-1 by two hybrid assay; type: cell-based; details: for pIC50: read-out: IC50
T1 sequence (P22199 whole entry): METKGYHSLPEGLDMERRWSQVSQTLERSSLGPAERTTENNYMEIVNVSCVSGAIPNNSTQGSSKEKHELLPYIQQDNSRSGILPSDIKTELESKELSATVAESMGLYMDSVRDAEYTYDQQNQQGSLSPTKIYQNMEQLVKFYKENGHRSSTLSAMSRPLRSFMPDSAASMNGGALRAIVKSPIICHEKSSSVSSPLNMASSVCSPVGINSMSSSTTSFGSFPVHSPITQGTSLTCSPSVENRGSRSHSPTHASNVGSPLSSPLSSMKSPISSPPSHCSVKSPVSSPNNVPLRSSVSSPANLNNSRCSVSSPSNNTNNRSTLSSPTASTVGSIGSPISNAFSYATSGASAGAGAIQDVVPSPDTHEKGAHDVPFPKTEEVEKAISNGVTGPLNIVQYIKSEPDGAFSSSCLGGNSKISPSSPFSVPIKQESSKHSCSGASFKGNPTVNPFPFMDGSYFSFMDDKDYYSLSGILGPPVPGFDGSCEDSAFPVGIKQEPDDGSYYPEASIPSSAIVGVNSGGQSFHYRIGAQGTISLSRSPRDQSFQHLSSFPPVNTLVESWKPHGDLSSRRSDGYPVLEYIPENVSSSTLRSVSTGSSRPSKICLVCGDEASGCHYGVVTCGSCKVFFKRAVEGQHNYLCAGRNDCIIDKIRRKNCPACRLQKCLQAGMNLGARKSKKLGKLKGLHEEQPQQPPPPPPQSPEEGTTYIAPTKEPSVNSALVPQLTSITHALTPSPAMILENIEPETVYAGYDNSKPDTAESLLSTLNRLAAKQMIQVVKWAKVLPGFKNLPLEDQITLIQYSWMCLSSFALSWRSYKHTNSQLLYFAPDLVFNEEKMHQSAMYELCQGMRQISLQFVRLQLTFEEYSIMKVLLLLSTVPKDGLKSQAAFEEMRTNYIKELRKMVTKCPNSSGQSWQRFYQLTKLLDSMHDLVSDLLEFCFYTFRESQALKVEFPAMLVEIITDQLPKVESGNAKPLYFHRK
Procedure, shortened: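 Yeast two-hybrid read-out of corticosterone-stimulated interaction between the MR ligand-binding domain and the SRC1 coactivator. Antagonism of this interaction is expressed as IC50.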

[2] = target: T2, Glucocorticoid receptor (Homo sapiens, UniProt P04150); assay: Inhibition of glucocorticoid receptor ligand binding domain expressed in HEK293T cells; type: cell-based; details: hek-293t
T2 sequence (P04150 whole entry): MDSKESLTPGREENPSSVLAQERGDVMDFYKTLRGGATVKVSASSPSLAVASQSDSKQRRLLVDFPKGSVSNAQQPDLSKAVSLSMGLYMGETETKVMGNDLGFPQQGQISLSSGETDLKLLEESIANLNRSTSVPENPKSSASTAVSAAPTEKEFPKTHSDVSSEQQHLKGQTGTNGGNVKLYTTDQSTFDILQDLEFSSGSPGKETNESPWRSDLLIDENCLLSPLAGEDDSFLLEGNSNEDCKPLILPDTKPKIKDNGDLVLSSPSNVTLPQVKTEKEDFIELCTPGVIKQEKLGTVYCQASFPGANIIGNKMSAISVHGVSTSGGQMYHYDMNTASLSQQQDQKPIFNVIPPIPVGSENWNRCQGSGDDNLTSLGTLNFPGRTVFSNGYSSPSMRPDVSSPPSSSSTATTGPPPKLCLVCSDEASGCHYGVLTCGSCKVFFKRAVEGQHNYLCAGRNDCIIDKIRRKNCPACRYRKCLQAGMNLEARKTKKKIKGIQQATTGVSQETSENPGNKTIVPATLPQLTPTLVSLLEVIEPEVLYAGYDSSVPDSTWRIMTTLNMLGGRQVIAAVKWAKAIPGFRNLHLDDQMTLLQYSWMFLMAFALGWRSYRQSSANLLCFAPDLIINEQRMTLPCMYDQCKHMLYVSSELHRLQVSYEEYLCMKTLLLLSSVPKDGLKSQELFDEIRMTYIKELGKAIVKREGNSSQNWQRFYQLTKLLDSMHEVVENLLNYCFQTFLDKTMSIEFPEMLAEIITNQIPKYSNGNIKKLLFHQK
Procedure, shortened: (§1)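 Mammalian one-hybrid assay in HEK293T cells transiently co-transfected with a UAS-TK-Luc reporter, pRL-SV40 and a pGAL4 fusion of the receptor LBD (ERα, GR or PR). The read-out is luciferase, measuring antagonism at each receptor.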

[3] = target: T3, Estrogen receptor (Homo sapiens, UniProt P03372); assay: Inhibition of ERalpha ligand binding domain expressed in HEK293T cells; type: cell-based, HEK-293T; details: for pIC50: read-out: IC50; for IC50: hek-293t; procedure, shortened: as §1
T3 sequence (P03372 whole entry): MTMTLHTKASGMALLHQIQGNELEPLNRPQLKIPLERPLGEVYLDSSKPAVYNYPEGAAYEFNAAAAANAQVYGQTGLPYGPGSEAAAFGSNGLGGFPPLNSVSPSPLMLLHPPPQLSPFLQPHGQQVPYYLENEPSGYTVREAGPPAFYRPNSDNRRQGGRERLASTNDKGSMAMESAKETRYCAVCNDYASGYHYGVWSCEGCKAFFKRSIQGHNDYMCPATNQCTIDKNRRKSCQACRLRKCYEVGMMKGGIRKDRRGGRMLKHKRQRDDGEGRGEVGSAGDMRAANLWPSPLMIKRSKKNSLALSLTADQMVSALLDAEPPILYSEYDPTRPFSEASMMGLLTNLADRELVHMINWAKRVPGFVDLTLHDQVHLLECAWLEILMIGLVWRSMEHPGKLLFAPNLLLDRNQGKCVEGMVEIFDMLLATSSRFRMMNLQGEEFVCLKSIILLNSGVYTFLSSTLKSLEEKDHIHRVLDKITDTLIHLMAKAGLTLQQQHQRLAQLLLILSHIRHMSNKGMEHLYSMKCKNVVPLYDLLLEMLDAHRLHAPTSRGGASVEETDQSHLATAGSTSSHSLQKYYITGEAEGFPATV

[4] = target: T4, Progesterone receptor (Homo sapiens, UniProt P06401); assay: Inhibition of progesterone receptor ligand binding domain expressed in HEK293T cells; type: cell-based, HEK-293T; details: for IC50: hek-293t; for pIC50: read-out: IC50; procedure, shortened: as §1
T4 sequence (P06401 whole entry): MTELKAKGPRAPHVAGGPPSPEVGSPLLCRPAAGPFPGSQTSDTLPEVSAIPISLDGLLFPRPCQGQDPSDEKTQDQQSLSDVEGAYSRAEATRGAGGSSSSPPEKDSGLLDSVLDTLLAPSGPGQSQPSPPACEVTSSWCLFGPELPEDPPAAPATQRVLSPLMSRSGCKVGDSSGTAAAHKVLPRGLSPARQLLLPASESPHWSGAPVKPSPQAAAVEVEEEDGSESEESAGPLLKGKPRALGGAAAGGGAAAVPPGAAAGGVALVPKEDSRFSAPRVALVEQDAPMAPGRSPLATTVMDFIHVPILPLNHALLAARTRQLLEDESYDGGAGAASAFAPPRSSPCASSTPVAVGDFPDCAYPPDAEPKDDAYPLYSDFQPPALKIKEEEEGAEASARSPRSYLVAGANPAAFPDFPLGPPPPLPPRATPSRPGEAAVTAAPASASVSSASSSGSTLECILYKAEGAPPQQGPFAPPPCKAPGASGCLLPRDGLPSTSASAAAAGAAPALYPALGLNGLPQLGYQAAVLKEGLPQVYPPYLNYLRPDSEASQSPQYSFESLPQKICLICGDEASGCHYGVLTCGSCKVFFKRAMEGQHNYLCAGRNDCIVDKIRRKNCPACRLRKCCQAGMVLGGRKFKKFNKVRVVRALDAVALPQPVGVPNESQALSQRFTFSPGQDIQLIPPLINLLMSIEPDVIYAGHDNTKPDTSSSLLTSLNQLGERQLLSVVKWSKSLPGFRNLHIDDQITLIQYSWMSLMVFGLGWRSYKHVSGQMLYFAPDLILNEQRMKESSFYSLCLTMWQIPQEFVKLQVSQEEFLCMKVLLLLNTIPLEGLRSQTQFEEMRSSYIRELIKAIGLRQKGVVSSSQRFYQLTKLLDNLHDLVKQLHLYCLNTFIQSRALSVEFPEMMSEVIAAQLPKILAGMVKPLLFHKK

Row | SMILES | IC50 [1] | also measured
1 | CC(=O)Oc1cc2c(c(OC(C)=O)c1)C(=O)O[C@H](C)CCCCCCC2 |  | pIC50 [1]: 5.56; IC50 [2]: Not Active; pIC50 [3]: 5.08; IC50 [4]: Not Active
2 | O=C1OCCCCCCCCCc2cc(O)cc(O)c21 | Not Active | 
3 | CCCCOc1cc2c(c(OCCCC)c1)C(=O)O[C@H](C)CCCCCCC2 | Not Active | 
4 | CC(=O)Oc1cc2c(c(OC(C)=O)c1)C(=O)OCCCCCCCCCC2 |  | pIC50 [1]: 5.54; IC50 [2]: Not Active; pIC50 [3]: < 5.00; pIC50 [4]: 5.49
5 | CCC(=O)Oc1cc2c(c(OC(=O)CC)c1)C(=O)O[C@H](C)CCCCCCC2 |  | pIC50 [1]: 4.50
6 | C[C@@H]1CCCCCCCc2cc(O)cc(O)c2C(=O)O1 |  | pIC50 [1]: 5.05
7 | C[C@@H]1CCCCCCCc2cc(OC(=O)c3ccc(Br)cc3)cc(OC(=O)c3ccc(Br)cc3)c2C(=O)O1 | Not Active | 
8 | C=CCCC[C@@H](C)OC(=O)c1c(CCC=C)cc(OC)cc1OC | Not Active | 
9 | COc1cc2c(c(OC)c1)C(=O)O[C@H](C)CCC/C=C\CC2 |  | pIC50 [1]: 4.78
10 | O=C1OCCCCCCCCc2cc(O)cc(O)c21 | Not Active | 
11 | CCCC(=O)Oc1cc2c(c(OC(=O)CCC)c1)C(=O)O[C@H](C)CCCCCCC2 | Not Active | 
12 | COc1cc(O)cc2c1C(=O)O[C@H](C)CCCCCCC2 | Not Active | 
13 | CC(C)C(=O)Oc1cc2c(c(OC(=O)C(C)C)c1)C(=O)O[C@H](C)CCCCCCC2 | Not Active | 
14 | C[C@@H]1CCCCCCCc2cc(OC(=O)c3ccccc3)cc(OC(=O)c3ccccc3)c2C(=O)O1 | Not Active | 
15 | COc1cc(O)c2c(c1)CCCCCCC[C@@H](C)OC2=O | Not Active | 
16 | C=CCOc1cc2c(c(OCC=C)c1)C(=O)O[C@H](C)CCCCCCC2 | Not Active | 
17 | O=C1OCCCCCCCCCCc2cc(O)cc(O)c21 | Not Active | 

Row | SMILES | IC50 [1] | also measured
18 | CCOc1cc2c(c(OCC)c1)C(=O)O[C@H](C)CCCCCCC2 | Not Active | 
19 | COc1cc2c(c(OC)c1)C(=O)O[C@H](C)CCCCCCC2 | Not Active | 
20 | CC(=O)Oc1cc2c(c(OC(C)=O)c1)C(=O)OCCCCCCCCC2 |  | pIC50 [1]: 6.09; IC50 [2]: Not Active; IC50 [3]: Not Active; pIC50 [4]: 5.51
21 | C=CCOc1cc(O)c2c(c1)CCCCCCC[C@@H](C)OC2=O | Not Active | 
22 | Cc1ccc(S(=O)(=O)Oc2cc3c(c(OS(=O)(=O)c4ccc(C)cc4)c2)C(=O)O[C@H](C)CCCCCCC3)cc1 |  | pIC50 [1]: 5.19
23 | CC(=O)Oc1cc2c(c(OC(C)=O)c1)C(=O)OCCCCCCC2 |  | pIC50 [1]: 6.24; IC50 [2]: Not Active; IC50 [3]: Not Active; IC50 [4]: Not Active
24 | C[C@@H]1CCCCCCCc2cc(OCc3ccccc3)cc(O)c2C(=O)O1 | Not Active | 
25 | C[C@@H]1CCCCCCCc2cc(OC(=O)c3ccc(Cl)cc3)cc(OC(=O)c3ccc(Cl)cc3)c2C(=O)O1 | Not Active | 
26 | COc1cc2c(c(OC)c1)C(=O)O[C@H](C)CCC/C=C/CC2 | Not Active | 
27 | CCCOc1cc(O)c2c(c1)CCCCCCC[C@@H](C)OC2=O | Not Active | 
28 | O=C1OCCCCCCCc2cc(O)cc(O)c21 | Not Active | 
29 | CCOc1cc(O)c2c(c1)CCCCCCC[C@@H](C)OC2=O | Not Active | 
30 | C[C@@H]1CCCCCCCc2cc(OCc3ccc([N+](=O)[O-])cc3)cc(OCc3ccc([N+](=O)[O-])cc3)c2C(=O)O1 | Not Active | 
31 | CCCOc1cc2c(c(OCCC)c1)C(=O)O[C@H](C)CCCCCCC2 | Not Active | 
32 | C[C@@H]1CCCCCCCc2cc(OCc3ccccc3)cc(OCc3ccccc3)c2C(=O)O1 | Not Active | 
33 | CC(=O)Oc1cc2c(c(OC(C)=O)c1)C(=O)OCCCCCCCC2 |  | pIC50 [1]: 5.95; IC50 [2]: Not Active; IC50 [3]: Not Active; IC50 [4]: Not Active
